# Data reported in ChEMBL document CHEMBL2057140, “Design, synthesis, biological evaluation and molecular modeling of novel 1,3,4-oxadiazole derivatives based on Vanillic acid as potential immunosuppressive agents” (Bioorg Med Chem, 2012).
# Activity calls are given as the source filed them. The rule behind the calls is not given here.
# Experiments:
# [1] = Cytotoxicity against BALB/c mouse lymph node cells after 24 hrs by MTT assay; format: cell-based
# How it was run: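 Fresh BALB/C mouse lymph node cells, 5 × 10⁵ per well, given compounds at […] for 24 h at 37 °C, 5% CO₂; untreated cells served as control. MTT (4 mg/mL in PBS) added for the final 4 h, formazan dissolved in DMSO, absorbance read at 570 nm; CC₅₀ reported with SD.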
# [2] = Immunosuppressive activity in BALB/c mouse T cells assessed as inhibition of ConA-induced T cell proliferation incubated 24 hrs post ConA-induction for 72 hrs by MTT assay; format: functional, cell-based
# How it was run: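 BALB/C lymph node cells, 5 × 10⁵ per well, stimulated with ConA at […] for 24 h, then left untreated or given compounds for 72 h. MTT (4 mg/mL in PBS) added for the last 4 h; proliferation read by MTT and IC₅₀ reported with SD.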
# T-cell [3] = assay: Selectivity index ratio of CC50 for BALB/c mouse lymph node cells to IC50 for BALB/c mouse ConA-induced T cell proliferation; format: functional
# How it was run: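 Ratio of the lymph node cell CC₅₀ from the 24 h MTT cytotoxicity assay to the IC₅₀ against ConA-stimulated proliferation from the 72 h MTT assay.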
# [4] = biological target: Phosphatidylinositol 4,5-bisphosphate 3-kinase catalytic subunit gamma isoform (Homo sapiens, UniProt P48736); assay: Inhibition of PI3Kgamma after 4 hrs
# Mus musculus [5] = species: Mus musculus; assay: Inhibition of PI3K-mediated AKT inhibition in BALB/c mouse lymph node cells assessed as reduction in ConA-induced IL1 production at 5 uM incubated for 2 hrs prior to ConA-indution measured after 22 hrs by ELISA
# How it was run: (§1)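 Mouse lymph node cells kept in DMEM with 10% FBS, penicillin and streptomycin at 37 °C, 5% CO₂. Pre-treated with compound at […] or vehicle for 2 h, then with ConA at […] for 22 h. Media centrifuged, and IL-1, IL-6 and IL-10 quantified by mouse ELISA kits.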
# Mus musculus [6] = species: Mus musculus; assay: Inhibition of PI3K-mediated AKT inhibition in BALB/c mouse lymph node cells assessed as reduction in ConA-induced IL6 production at 5 uM incubated for 2 hrs prior to ConA-indution measured after 22 hrs by ELISA; how it was run: as §1
# Mus musculus [7] = species: Mus musculus; assay: Inhibition of PI3K-mediated AKT inhibition in BALB/c mouse lymph node cells assessed as reduction in ConA-induced IL10 production at 5 uM incubated for 2 hrs prior to ConA-indution measured after 22 hrs by ELISA; how it was run: as §1
# T-cell [8] = assay: Induction of apoptosis in BALB/c mouse ConA-activated T cells assessed as early apoptotic cells at 0.25 uM incubated 24 hrs-post ConA-activation for 24 hrs by AnnexinV-FITC based flow cytometry relative to vehicle treated control; format: functional
# How it was run: (§2)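 Lymph node cells, 3 × 10⁶ per well, stimulated with ConA at […] for 24 h, then exposed to compound at 0.25, 2.5 or 25 µM for 24 h. Cells harvested, stained with Annexin V-FITC and propidium iodide, and apoptotic fraction measured by flow cytometry.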
# T-cell [9] = assay: Induction of apoptosis in BALB/c mouse ConA-activated T cells assessed as early apoptotic cells at 2.5 uM incubated 24 hrs-post ConA-activation for 24 hrs by AnnexinV-FITC based flow cytometry relative to vehicle treated control; format: functional; how it was run: as §2
# T-cell [10] = assay: Induction of apoptosis in BALB/c mouse ConA-activated T cells assessed as early apoptotic cells at 25 uM incubated 24 hrs-post ConA-activation for 24 hrs by AnnexinV-FITC based flow cytometry relative to vehicle treated control; format: functional; how it was run: as §2
# T-cell [11] = assay: Induction of apoptosis in BALB/c mouse ConA-activated T cells incubated 24 hrs-post ConA-activation for 24 hrs by AnnexinV-FITC based flow cytometry; format: functional; how it was run: as §2
# Phosphatidylinositol 4,5-bisphosphate 3-kinase catalytic subunit gamma isoform, sequence (P48736 whole entry, canonical isoform): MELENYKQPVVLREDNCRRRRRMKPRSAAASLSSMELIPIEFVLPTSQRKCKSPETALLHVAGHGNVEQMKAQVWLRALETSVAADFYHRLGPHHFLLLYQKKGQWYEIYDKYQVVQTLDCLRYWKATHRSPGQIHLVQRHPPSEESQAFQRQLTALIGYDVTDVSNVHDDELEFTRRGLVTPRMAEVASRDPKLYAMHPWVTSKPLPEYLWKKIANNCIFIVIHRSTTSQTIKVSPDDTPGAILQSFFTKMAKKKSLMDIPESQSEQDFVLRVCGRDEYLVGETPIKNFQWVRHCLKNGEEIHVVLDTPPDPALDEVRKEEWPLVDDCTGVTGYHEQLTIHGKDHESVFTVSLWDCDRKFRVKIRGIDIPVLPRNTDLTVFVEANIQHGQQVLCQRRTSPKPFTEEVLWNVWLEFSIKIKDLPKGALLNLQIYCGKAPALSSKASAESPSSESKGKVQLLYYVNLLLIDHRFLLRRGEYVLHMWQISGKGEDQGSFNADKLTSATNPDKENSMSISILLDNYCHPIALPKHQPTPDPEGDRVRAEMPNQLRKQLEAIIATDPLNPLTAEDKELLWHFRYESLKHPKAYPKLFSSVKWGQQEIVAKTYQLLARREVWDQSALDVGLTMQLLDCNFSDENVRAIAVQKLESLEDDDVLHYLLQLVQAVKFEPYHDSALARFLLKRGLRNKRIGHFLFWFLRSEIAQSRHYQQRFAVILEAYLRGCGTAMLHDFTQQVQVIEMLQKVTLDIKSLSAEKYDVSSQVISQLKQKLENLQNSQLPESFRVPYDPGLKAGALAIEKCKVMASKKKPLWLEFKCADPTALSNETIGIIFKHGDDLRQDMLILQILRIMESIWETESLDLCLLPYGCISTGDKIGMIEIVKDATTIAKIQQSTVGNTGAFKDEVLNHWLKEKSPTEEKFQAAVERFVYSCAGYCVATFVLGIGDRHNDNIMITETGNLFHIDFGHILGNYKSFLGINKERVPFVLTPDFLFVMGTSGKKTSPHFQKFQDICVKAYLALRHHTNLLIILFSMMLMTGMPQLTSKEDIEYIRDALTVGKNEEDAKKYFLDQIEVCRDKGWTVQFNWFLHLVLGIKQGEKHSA
Structure (SMILES),CC50 at 24 h [1],IC50 [2],Ratio CC50/IC50 (T-cell [3]),also measured
COc1cc(-c2nnc(SCc3ccc(F)cc3F)o2)ccc1O,520 µM,9.69 µM,53.67,–
COc1cc(-c2nnc(SCc3ccc([N+](=O)[O-])cc3)o2)ccc1OCc1ccc([N+](=O)[O-])cc1,156 µM,7.6 µM,20.48,–
COc1cc(-c2nnc(SCc3ccc(Br)cc3)o2)ccc1OCc1ccc(Br)cc1,225 µM,17.3 µM,12.99,–
COc1cc(-c2nnc(SCc3cccc([N+](=O)[O-])c3)o2)ccc1O,392 µM,16 µM,24.59,–
COc1cc(-c2nnc(SCc3ccccc3C)o2)ccc1O,592 µM,8.42 µM,70.36,IC50 [4]: 6.48 µM
COc1cc(-c2nnc(SCc3cc(F)cc(F)c3)o2)ccc1OCc1cc(F)cc(F)c1,266 µM,14.4 µM,18.49,–
COc1cc(-c2nnc(SCc3cccc(Br)c3)o2)ccc1O,382 µM,48.1 µM,7.95,–
COc1cc(-c2nnc(SCc3ccc(C)cc3)o2)ccc1OCc1ccc(C)cc1,275 µM,9.06 µM,30.38,–
COc1cc(-c2nnc(SCc3ccc(Cl)cc3)o2)ccc1OCc1ccc(Cl)cc1,136 µM,17.2 µM,5,–
COc1cc(-c2nnc(SCc3cccc(Cl)c3)o2)ccc1OCc1cccc(Cl)c1,178 µM,15.8 µM,11.23,–
COc1cc(-c2nnc(SCc3cccc([N+](=O)[O-])c3)o2)ccc1OCc1cccc([N+](=O)[O-])c1,168 µM,12.2 µM,13.75,–
COc1cc(-c2nnc(SCc3c(F)cccc3F)o2)ccc1OCc1c(F)cccc1F,179 µM,5.22 µM,34.21,IC50 [4]: 5.74 µM
COc1cccc(COc2ccc(-c3nnc(SCc4cccc(OC)c4)o3)cc2OC)c1,242 µM,10.1 µM,24.04,–
COc1cc(-c2nnc(SCc3cccc(Br)c3)o2)ccc1OCc1cccc(Br)c1,161 µM,9.12 µM,17.66,–
COc1cc(-c2nnc(SCc3ccccc3)o2)ccc1OCc1ccccc1,197 µM,13.3 µM,14.79,–
COc1cc(-c2nnc(SCc3ccc(F)cc3)o2)ccc1O,685 µM,8.19 µM,83.62,–
COc1cc(-c2nnc(SCc3ccc(Br)cc3)o2)ccc1O,455 µM,8.83 µM,51.58,–
COc1cc(-c2nnc(SCc3cccc(Cl)c3)o2)ccc1O,470 µM,8.29 µM,56.74,–

Structure (SMILES),CC50 at 24 h [1],IC50 [2],Ratio CC50/IC50 (T-cell [3]),also measured
COc1cc(-c2nnc(SCc3ccc(C)cc3)o2)ccc1O,549 µM,6.21 µM,88.5,IC50 [4]: 7.41 µM
COc1cc(-c2nnc(SCc3ccccc3Br)o2)ccc1O,363 µM,17.8 µM,20.42,–
COc1cc(-c2nnc(SCc3ccc(F)cc3)o2)ccc1OCc1ccc(F)cc1,153 µM,12.9 µM,11.89,–
COc1cc(-c2nnc(SCc3ccccc3C)o2)ccc1OCc1ccccc1C,195 µM,18.9 µM,15.19,–
COc1cc(-c2nnc(SCc3ccc([N+](=O)[O-])cc3)o2)ccc1O,688 µM,14.2 µM,48.6,–
COc1cc(-c2nnc(SCc3c(F)cccc3F)o2)ccc1O,575 µM,10.1 µM,57.1,–
COc1cc(-c2nnc(SCc3ccccc3Cl)o2)ccc1O,564 µM,8.43 µM,66.94,–
COc1cccc(CSc2nnc(-c3ccc(O)c(OC)c3)o2)c1,389 µM,7.41 µM,52.55,IC50 [4]: 2.87 µM
COc1cc(-c2nnc(SCc3ccccc3F)o2)ccc1OCc1ccccc1F,171 µM,4.76 µM,35.89,IC50 [4]: 5.12 µM; inhibition (Mus musculus [5]): Active; inhibition (Mus musculus [6]): Active; inhibition (Mus musculus [7]): Active
COc1cc(-c2nnc(SCc3ccccc3)o2)ccc1O,211 µM,1.25 µM,168.83,IC50 [4]: 1.34 µM; Activity (T-cell [8]): 2.43%; Activity (T-cell [9]): 4.34%; Activity (T-cell [10]): 4.98%; Activity (T-cell [11]): Dose-dependent effect; inhibition (Mus musculus [5]): Active; inhibition (Mus musculus [6]): Active; inhibition (Mus musculus [7]): Active
COc1cc(-c2nnc(SCc3ccccc3[N+](=O)[O-])o2)ccc1O,331 µM,9.6 µM,34.45,–
COc1cc(-c2nnc(SCc3ccccc3F)o2)ccc1O,474 µM,5.79 µM,81.82,–
COc1cc(-c2nnc(SCc3ccccc3Br)o2)ccc1OCc1ccccc1Br,151 µM,8.71 µM,17.33,–
COc1cc(-c2nnc(SCc3ccc(F)cc3F)o2)ccc1OCc1ccc(F)cc1F,182 µM,12.9 µM,14.1,–
COc1cc(-c2nnc(SCc3ccccc3Cl)o2)ccc1OCc1ccccc1Cl,144 µM,10.6 µM,8.67,–
C/C=C/C[C@@H](C)[C@@H](O)[C@H]1C(=O)N[C@@H](CC)C(=O)N(C)CC(=O)N(C)[C@@H](CC(C)C)C(=O)N[C@@H](C(C)C)C(=O)N(C)[C@@H](CC(C)C)C(=O)N[C@@H](C)C(=O)N[C@H](C)C(=O)N(C)[C@@H](CC(C)C)C(=O)N(C)[C@@H](CC(C)C)C(=O)N(C)[C@@H](C(C)C)C(=O)N1C [CYCLOSPORINE],–,–,82.19,–
COc1cc(-c2nnc(SCc3ccc(Cl)cc3)o2)ccc1O,480 µM,11.1 µM,43.35,–
